Results: ChEMBL document CHEMBL3108778, “Structure-activity relationships of synthetic cordycepin analogues as experimental therapeutics for African trypanosomiasis” (J Med Chem, 2013)
The source made the active and inactive calls. No cut-off for these calls is given here.

What was measured:
[1] = system: Trypanosoma brucei brucei; test: Trypanocidal activity against bloodstream stage of Trypanosoma brucei brucei AnTat1.1E after 72 hrs by WST-1 assay; assay type: functional, organism-based
Summary of the method: (§1)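 Bloodstream trypanosomes (6000/well) in log phase were treated in IMDM with 10% FCS for 72 h at 37 °C, 5% CO₂. Compounds were 11-step serial dilutions from DMSO stocks, final DMSO at most 0.25%. Controls were DMSO and 10 μM 3′-deoxyadenosine. Where stated, 1.5 μM deoxycoformycin was co-added. Readout was WST-1 for 2 h, A450. EC50 came from variable-slope nonlinear regression.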

[2] = Displacement of [2,8-3H]-adenosine from Trypanosoma brucei AT1/P2 expressed in bloodstream stage of Trypanosoma brucei brucei B48
Summary of the method: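 Bloodstream T. b. brucei B48 clone with endogenous TbAT1 deleted and TbAT1 overexpressed. Cells were incubated 20 s with 0.05 μM [2,8-³H]adenosine plus competitor (typically 10 nM–100 μM). Uptake was stopped with ice-cold 1 mM adenosine and centrifugation through oil. Ki came from competition curves, triplicates on at least three occasions.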

L929 = test: Cytotoxicity against mouse L929 cells assessed as cell viability after 72 hrs by WST-1 assay; assay type: cell-based; conditions: L929, 72 h
Summary of the method: (§2)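 MOLT4 (10⁴/well) or L929 (5 × 10³/well) cells were kept in RPMI with 10% FCS and exposed to serial dilutions for 72 h at 37 °C, 5% CO₂. Final DMSO was at most 0.25%. Where stated, 1.5 μM deoxycoformycin was co-added. WST-1 was added for 2 h and A450 read. EC50 came from variable-slope nonlinear fits; triplicate cultures.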

[3] = system: Trypanosoma brucei brucei; test: Trypanocidal activity against bloodstream stage of Trypanosoma brucei brucei AnTat1.1E after 72 hrs by WST-1 assay in presence of deoxycoformycin; assay type: functional, organism-based; summary of the method: as §1
[4] = system: Trypanosoma brucei brucei; test: Trypanocidal activity against bloodstream stage of Trypanosoma brucei brucei AnTat1.1E infected in C57BL6J (B6) mouse assessed as reduction of parasitemia at 4 mg/kg, ip qd administered for 3 days measured after 40 days in presence of deoxycoformycin; assay type: functional, organism-based; parameters: dose 4 mg/kg
Summary of the method: (§3)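 Mice were infected ip with T. b. brucei AnTat1.1E and treated ip once daily starting 2 h later. Where stated, 0.2 mg/kg deoxycoformycin was co-given. Vehicle was PBS with 1.25% final DMSO. Parasitemia and weight were recorded every other day, then twice weekly after 30 days. At least six mice per group.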

[5] = system: Trypanosoma brucei brucei; test: Trypanocidal activity against bloodstream stage of Trypanosoma brucei brucei AnTat1.1E infected in C57BL6J (B6) mouse assessed as reduction of parasitemia at 4 mg/kg, ip qd administered for 10 days measured after 19 to 30 days; assay type: functional, organism-based; parameters: dose 4 mg/kg; summary of the method: as §3
[6] = system: Trypanosoma brucei brucei; test: Trypanocidal activity against bloodstream stage of Trypanosoma brucei brucei AnTat1.1E infected in C57BL6J (B6) mouse assessed as reduction of parasitemia at 4 mg/kg, ip qd administered for 10 days measured after 18 days; assay type: functional, organism-based; parameters: dose 4 mg/kg; summary of the method: as §3
Trypanosoma brucei [7] = test: Trypanocidal activity against Trypanosoma brucei; assay type: functional, organism-based; summary of the method: as §1
[8] = system: Trypanosoma brucei brucei; test: Trypanocidal activity against bloodstream stage of Trypanosoma brucei brucei AnTat1.1E after 72 hrs by WST-1 assay in presence of adenosine kinase inhibitor ABT702; assay type: functional, organism-based
Trypanosoma brucei [9] = test: Trypanocidal activity against bloodstream stage of Trypanosoma brucei after 72 hrs by WST-1 assay in presence of deoxycoformycin; assay type: functional, organism-based; summary of the method: as §1
Trypanosoma brucei [10] = test: Trypanocidal activity against bloodstream stage of Trypanosoma brucei after 72 hrs by WST-1 assay; assay type: functional, organism-based; summary of the method: as §1
MOLT-4 [11] = test: Cytotoxicity against human MOLT4 cells assessed as cell viability after 72 hrs by WST-1 assay in presence of deoxycoformycin; assay type: cell-based; conditions: MOLT-4, 72 h; summary of the method: as §2
MOLT-4 [12] = test: Cytotoxicity against human MOLT4 cells assessed as cell viability after 72 hrs by WST-1 assay; assay type: cell-based; conditions: MOLT-4, 72 h; summary of the method: as §2
[13] = system: Trypanosoma brucei brucei; test: Trypanocidal activity against bloodstream stage of Trypanosoma brucei brucei AnTat1.1E infected in C57BL6J (B6) mouse assessed as reduction of parasitemia at 2 mg/kg, ip qd measured after 30 days; assay type: functional, organism-based; parameters: dose 2 mg/kg; summary of the method: as §3
[14] = system: Trypanosoma brucei brucei; test: Trypanocidal activity against bloodstream stage of Trypanosoma brucei brucei AnTat1.1E infected in C57BL6J (B6) mouse assessed as reduction of parasitemia at 2 mg/kg, ip qd administered for 3 days measured after 40 days in presence of deoxycoformycin; assay type: functional, organism-based; parameters: dose 2 mg/kg; summary of the method: as §3
[15] = system: Trypanosoma brucei brucei; test: Trypanocidal activity against bloodstream stage of Trypanosoma brucei brucei AnTat1.1E infected in acute C57BL6J (B6) mouse HAT model assessed as day of parasitemia relapse at 5 mg/kg, po qd administered for 5 days in presence of deoxycoformycin; assay type: functional
[16] = system: Trypanosoma brucei brucei; test: Trypanocidal activity against bloodstream stage of Trypanosoma brucei brucei AnTat1.1E infected in acute C57BL6J (B6) mouse HAT model assessed as day of parasitemia relapse at 5 mg/kg, po qd administered for 5 days; assay type: functional
[17] = system: Trypanosoma brucei brucei; test: Trypanocidal activity against bloodstream stage of Trypanosoma brucei brucei AnTat1.1E infected in acute C57BL6J (B6) mouse HAT model assessed as day of parasitemia relapse at 1 mg/kg, po bid administered for 5 days; assay type: functional
[18] = Apparent terminal half life in C57BL/6 mouse at 25 mg/kg, ip; assay type: ADME, organism-based; parameters: dose 25 mg/kg, route intraperitoneal; conditions: in vivo, read-out: betat1/2(app) (converted)
[19] = Apparent terminal half life in C57BL/6 mouse at 25 mg/kg, po; assay type: ADME, organism-based; parameters: dose 25 mg/kg, route oral; conditions: in vivo, read-out: betat1/2(app) (converted)
[20] = Apparent initial half life in C57BL/6 mouse at 25 mg/kg, po; assay type: ADME, organism-based; parameters: dose 25 mg/kg, route oral; conditions: in vivo, read-out: alphat1/2(app) (converted)
[21] = Apparent initial half life in C57BL/6 mouse at 25 mg/kg, ip; assay type: ADME, organism-based; parameters: dose 25 mg/kg, route intraperitoneal; conditions: in vivo, read-out: alphat1/2(app) (converted)
[22] = Cmax in C57BL/6 mouse at 25 mg/kg, ip; assay type: ADME, organism-based; parameters: dose 25 mg/kg, route intraperitoneal; conditions: in vivo
[23] = Cmax in C57BL/6 mouse at 25 mg/kg, po; assay type: ADME, organism-based; parameters: dose 25 mg/kg, route oral; conditions: in vivo
[24] = Tmax in C57BL/6 mouse at 25 mg/kg, po and ip; assay type: ADME, organism-based; parameters: dose 25 mg/kg, route oral; conditions: in vivo
[25] = Fraction unbound in human plasma at 10 uM after 4 hrs by equilibrium dialysis method; assay type: ADME, cell-free
Summary of the method: (§4)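 Pooled human plasma (four donors) was spiked with 10 μM final compound. It was dialysed against isotonic phosphate buffer pH 7.4 for 4 h at 37 °C by rapid equilibrium dialysis. A separate sealed plasma sample was held 4 h at 37 °C for stability. Samples were methanol-precipitated and quantified by LC-MS/MS.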

[26] = Metabolic stability in CD-1 mouse liver microsomes at 1 uM by LC-MS/MS analysis; assay type: ADME, Microsome
Summary of the method: (§5)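 Pooled human or male CD-1 mouse liver microsomes (0.5 mg/mL) were incubated with 1 μM compound in 0.1 M phosphate pH 7.4, started with 1 mM NADPH. Sampling was at 0, 5, 15 and 40 min, quenched with cold acetonitrile containing warfarin internal standard. Analysis was LC-MS/MS on a relative basis; intrinsic clearance by the well-stirred model. Midazolam and dextromethorphan were CYP controls.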

Liver microsome = test: Metabolic stability in human liver microsomes at 1 uM by LC-MS/MS analysis; assay type: ADME; summary of the method: as §5
[27] = Apparent permeability across basolateral to apical side in human Caco2 cells assessed as compound recovery at 10 uM by LC-MS/MS analysis; assay type: ADME, cell-based; conditions: Caco-2, read-out: Papp
Summary of the method: (§6)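 Caco-2 monolayers (passage 94–105) were used on day 21 on permeable filters. Transport was run in both directions at pH 7.4 on both sides, 37 °C, 500 rpm stirring. The receiver side was sampled at 15, 30 and 60 min, the donor side at 60 min for mass balance. Mannitol served as integrity marker. LC-MS/MS used a 10–1000 nM external standard curve.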

[28] = Apparent permeability across basolateral to apical side in human Caco2 cells at 10 uM by LC-MS/MS analysis; assay type: ADME, cell-based; conditions: Caco-2; summary of the method: as §6
[29] = Apparent permeability across apical to basolateral side in human Caco2 cells assessed as compound recovery at 10 uM by LC-MS/MS analysis; assay type: ADME, cell-based; conditions: Caco-2, read-out: Papp; summary of the method: as §6
[30] = Apparent permeability across apical to basolateral side in human Caco2 cells at 10 uM by LC-MS/MS analysis; assay type: ADME, cell-based; conditions: Caco-2; summary of the method: as §6
[31] = Metabolic stability in human plasma at 10 uM measured over 4 hrs by LC-MS/MS analysis; assay type: ADME, cell-free; conditions: read-out: Stability; summary of the method: as §4
[32] = system: Trypanosoma brucei brucei; test: Trypanocidal activity against bloodstream stage of Trypanosoma brucei brucei AnTat1.1E infected in acute C57BL6J (B6) mouse HAT model assessed as day of parasitemia relapse at 15 mg/kg, po qd administered for 5 days; assay type: functional
[33] = system: Trypanosoma brucei brucei; test: Trypanocidal activity against bloodstream stage of Trypanosoma brucei brucei AnTat1.1E infected in acute C57BL6J (B6) mouse HAT model assessed as reduction of parasitemia at 30 mg/kg, po qd administered for 6 days measured after 90 days; assay type: functional, organism-based; parameters: dose 30 mg/kg
Caco-2 = test: Efflux ratio of apparent permeability across basolateral to apical side over apical to basolateral side in human Caco2 cells at 10 uM by LC-MS/MS analysis; conditions: caco-2, 10 µM

## Nc1ncnc2c1ncn2[C@@H]1O[C@H](CO)[C@@H](O)[C@@H]1O [VIDARABINE]
[1]; read-out: IC50
  IC50: > 100 µM

## Nc1nc(F)nc2c1ncn2[C@@H]1O[C@H](CO)[C@@H](O)[C@H]1O
[2]
  Ki: 2710 nM
[1]; read-out: IC50
  IC50: > 100 µM

## CCCCCCCC(=O)Nc1ncnc2c1ncn2[C@@H]1O[C@H](CO)C[C@H]1O
L929
  IC50: 18.6 µM
[3]
  IC50: 1 nM
[4]
  Activity: Active
[5]
  Activity: inactive
[6]
  Activity: Active
[1]; read-out: IC50(app)
  IC50: 0.028 µM

## Nc1nc(Cl)nc2c1ncn2[C@@H]1O[C@H](CO)C[C@H]1O
[2]
  Ki: 3970 nM
[1]; read-out: IC50
  IC50: > 50 µM

## Nc1[nH]cnc2ncnc1-2 [ADENINE]
[2]
  Ki: 280 nM

## Nc1ncnc2c1ncn2[C@@H]1O[C@H](CO)[C@H]2O[C@H]21
[1]; read-out: IC50
  IC50: > 100 µM

## Nc1ncnc2c1ncn2[C@@H]1O[C@H](CO)C[C@H]1O [CORDYCEPIN]
Trypanosoma brucei [7]
  IC50: 32 nM
[8]
  Activity: inactive
Trypanosoma brucei [9]
  IC50: 1.2 nM
Trypanosoma brucei [10]
  IC50: 42 nM
MOLT-4 [11]
  IC50: 100 nM
MOLT-4 [12]
  IC50: ≥ 100000 nM
L929
  IC50: 28.7 µM
[13]
  Activity: inactive
[2]
  Ki: 180 nM
[14]
  Activity: Active
[1]; read-out: IC50
  IC50: 0.03 µM

## Nc1nc(Cl)nc2c1ncn2[C@@H]1O[C@H](CO)[C@@H](O)[C@H]1O
[2]
  Ki: 9650 nM

## Nc1[nH]c(Cl)nc2ncnc1-2
[2]
  Ki: 2600 nM

## Nc1nc(F)nc2nc[nH]c12
[2]
  Ki: 900 nM
[1]; read-out: IC50
  IC50: > 100 µM

## OC[C@@H]1C[C@@H](O)[C@H](n2cnc3cncnc32)O1
L929
  IC50: > 100 µM
[1]; read-out: IC50
  IC50: 8.79 µM

## Nc1nc(NCCO)nc2c1ncn2[C@@H]1O[C@H](CO)C[C@H]1O
[1]; read-out: IC50
  IC50: > 50 µM

## Nc1nc(F)nc2c1ncn2[C@@H]1O[C@H](CO)C[C@@H]1O
[1]; read-out: IC50
  IC50: > 100 µM

## Nc1nc(F)nc2c1ncn2[C@@H]1O[C@H](CO)C[C@H]1O
[15]
  Time: 5 days
[16]
  Time: 7 days
[17]
  Time: 2 days
[18]
  half-life: 366 min
[19]
  half-life: 408 min
[20]
  half-life: 54 min
[21]
  half-life: 36 min
[22]
  Cmax: 9.17 µM
[23]
  Cmax: 4 µM
[24]
  Tmax: 30 min
[25]
  fraction unbound at 4 h, 10 µM: 1
[26]
  Stability: Stable
Liver microsome
  Stability: Stable
[27]
  recovery at 10 µM: 104%
[28]
  Papp B→A at 10 µM: 1.4 ×10⁻⁶ cm/s
[29]
  recovery at 10 µM: 102%
[30]
  Papp A→B at 10 µM: 3 ×10⁻⁶ cm/s
[31]
  remaining at 4 h, 10 µM: 98%
[8]
  Activity: inactive
Trypanosoma brucei [9]
  IC50: 170 nM
Trypanosoma brucei [10]
  IC50: 176 nM
MOLT-4 [11]
  IC50: 2130 nM
MOLT-4 [12]
  IC50: 2440 nM
[32]
  Time: 7 days
[33]
  Activity: Active
[2]
  Ki: 960 nM
[1]; read-out: IC50
  IC50: 0.17 µM
Caco-2
  Ratio: 0.5

## OC[C@H]1O[C@@H](n2cnc3cncnc32)[C@H](O)[C@@H]1O [NEBULARINE]
L929
  IC50: 2.37 µM
[1]; read-out: IC50
  IC50: 1.15 µM
